Experimental findings from ChEMBL document CHEMBL2385039 (Bioorg Med Chem, 2013) are described below.

Test [1] has as its system GABA transporter 3 (mGAT3, slc6a13, Mus musculus). Nature of the test: Inhibition of mouse GAT3 expressed in HEK cells assessed as remaining [3H]-GABA uptake at 100 uM after 25 mins by liquid scintillation counting analysis relative to control. The settings on record: HEK293.
The next test concerns HEK293. Nature of the test: Inhibition of mouse GAT4 expressed in HEK cells assessed as remaining [3H]-GABA uptake at 100 uM after 25 mins by liquid scintillation counting analysis relative to control. Type of test: cell-based. Summed up: (§1)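 The assay used the standardized [³H]GABA uptake format in HEK lines, each stably expressing one murine GAT subtype (mGAT1, mGAT2, mGAT3 or mGAT4). The value is the remaining [³H]GABA uptake with 100 μM test compound present.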

Test [2] has as its target Sodium- and chloride-dependent GABA transporter 1 (Mus musculus, UniProt P31648). Type of test: cell-based, HEK293.
Test [3] concerns Betaine/GABA transporter BGT1 (mGAT2, slc6a12, Mus musculus). Nature of the test: Inhibition of mouse GAT2 expressed in HEK cells assessed as remaining [3H]-GABA uptake at 100 uM after 25 mins by liquid scintillation counting analysis relative to control. As to conditions: HEK293.
The next test can be described thus: cells. The class given is cell-based. As to conditions: HEK293.
The target in test [4] is Sodium- and chloride-dependent GABA transporter 1 (Mus musculus) (UniProt P31648). Nature of the test: Inhibition of mouse GAT1 expressed in HEK cells assessed as remaining [3H]-GABA uptake at 100 uM after 25 mins by liquid scintillation counting analysis relative to control. As to conditions: HEK293. Type of test: cell-based. The method in brief:
as §1

In general, IC50 refers to the concentration that inhibits the measured activity by half. Lower therefore signals greater potency in that assay. With `O=C(c1cccc(F)c1)c1cc(F)ccc1/C=C\OCCN1CCCC(C(=O)O)C1` (configuration not stated), the figures for the Activity (in test [1]; with HEK293; in test [3]) were 52.7%, 45.2% and 56.9%, respectively. For the same compound, in test [2], the IC50 is 0.794 µM.
Regarding `O=C(O)[C@@H]1CCCN(CCOCCc2ccccc2Cc2ccccc2)C1`, inhibition in test [2] was half-maximal at 0.1 µM (IC50).
As for `O=C(O)C1CCCN(CCO/C=C\c2cc(F)ccc2Cc2ccc(F)cc2)C1` (configuration not stated), the Activity in the test with HEK293 turned out to be 50.3%. In test [2], this compound had an IC50 of 1.1 µM.
Turning to `O=C(O)C1CCCN(CCO/C=C/c2cc(F)ccc2Cc2cccc(F)c2)C1` (configuration not stated), the Activity worked out at 59.3% in test [1], 51.8% in the test on HEK293 and 70.5% in test [3]. In test [2], this compound showed a 50% inhibitory concentration (IC50) of 6.76 µM.
Regarding `O=C(O)C1CCCN(CCO/C=C\c2ccc(F)cc2Cc2ccccc2F)C1` (configuration not stated), the IC50 was 60.3 µM in the test “cells” and 0.631 µM in test [2]. Besides, the Activity in test [3] was found to be 80.1%.
On to `O=C(c1ccc(F)cc1)c1cc(F)ccc1/C=C/OCCN1CCCC(C(=O)O)C1` (configuration not stated), for which the figures for the Activity (in test [1]; in the test with HEK293; in test [3]) were 68.8%, 72.7% and 71.4%, respectively. This compound showed a half-inhibitory concentration (IC50) in test [2] of 1.86 µM.
With `O=C(O)C1CCCN(CCO/C=C\c2cc(F)ccc2Cc2ccccc2F)C1` (configuration not stated), the values for the IC50 (in the test “cells”; in test [2]) were 49 µM and 0.302 µM, respectively. In addition, the Activity in test [3] stood at 71.1%.
Regarding `O=C(c1cccc(F)c1)c1ccc(F)cc1/C=C/OCCN1CCCC(C(=O)O)C1` (configuration not stated), the IC50 in the test “cells” is 200 µM; in test [2], 29.5 µM.
On to `O=C(c1ccc(F)cc1)c1cc(F)ccc1/C=C\OCCN1CCCC(C(=O)O)C1` (configuration not stated), for which the Activity is 59.8% in test [1], 44.8% in the test with HEK293 and 73% in test [3]. Also, in test [2], the 50% inhibitory concentration (IC50) was 0.339 µM.
For the compound `O=C(O)[C@@H]1CCCN(CCC=C(c2ccccc2)c2ccccc2)C1`, the IC50 in “cells” was 275 µM; in test [2] it was 0.692 µM.
As for `O=C(O)C1CCCN(CCO/C=C\c2ccc(F)cc2Cc2ccc(F)cc2)C1` (configuration not stated), the values for the IC50 (in the test “cells”; in test [2]) were 25.7 µM and 1.17 µM, respectively. Further, the Activity in test [3] came to 64.8%.
Turning to `O=C(O)C1CCCN(CCO/C=C\c2cc(F)ccc2Cc2cccc(F)c2)C1` (configuration not stated), the Activity was 56% with HEK293 and 60.3% in test [3]. Also, in test [2], the IC50 was 0.302 µM.
For the compound `O=C(O)C1CCCN(CCO/C=C/c2cc(F)ccc2Cc2ccc(F)cc2)C1` (configuration not stated), the IC50 in “cells” was 93.3 µM; in test [2], 8.91 µM. Besides, the values for the Activity in test [1] and in test [3] were 62% and 58.1%, respectively.
For `O=C(c1ccc(F)cc1)c1ccc(F)cc1/C=C/OCCN1CCCC(C(=O)O)C1` (configuration not stated), the Activity in test [1] is 97.7%; in the test with HEK293, 94.3%; in test [3] it was 61.2%. The IC50 in test [2] is 20.9 µM.
As to `O=C(c1ccccc1)c1ccccc1/C=C\OCCN1CCCC(C(=O)O)C1` (configuration not stated), the results for the Activity (in test [1]; with HEK293; in test [3]) were 59.8%, 72.4% and 72.3%, respectively. In test [2], this compound gave a half-maximal inhibitory concentration (IC50) of 7.08 µM.
For `O=C(c1ccccc1)c1ccccc1/C=C/OCCN1CCCC(C(=O)O)C1` (configuration not stated), in that order: 55.9%, 79.8%, 67.5% and 25.1 µM.
As to `O=C(c1ccccc1F)c1cc(F)ccc1/C=C\OCCN1CCCC(C(=O)O)C1` (configuration not stated), the Activity in test [1] was determined as 43.5%; in the test on HEK293, 45.1%. In test [2], this compound had a concentration for half-maximal inhibition (IC50) of 0.759 µM.
On to `O=C(c1cccc(F)c1)c1ccc(F)cc1/C=C\OCCN1CCCC(C(=O)O)C1` (configuration not stated), for which the results for the Activity (in test [1]; with HEK293; in test [3]) were 83.6%, 52.1% and 96.1%, respectively. The same compound showed an IC50 in test [2] of 2.63 µM.
The corresponding values for `O=C(O)C1CCCN(CCO/C=C/c2ccc(F)cc2Cc2ccc(F)cc2)C1` (configuration not stated) are 49.3%, 63.7%, 71.6% and 4.57 µM.
For `Cc1ccsc1C(=COCCN1CCC[C@@H](C(=O)O)C1)c1sccc1C`, the IC50 in test [2] is 0.0141 µM.
For the compound `O=C(O)C1CCCN(CCO/C=C/c2cc(F)ccc2Cc2ccccc2F)C1` (configuration not stated), the Activity in test [1] is 83.7%; in the test with HEK293, 53.8%; in test [3] it was 47.8%. In test [2], this compound showed a concentration for half-maximal inhibition (IC50) of 10.2 µM.
Turning to `O=C(c1ccccc1F)c1cc(F)ccc1/C=C/OCCN1CCCC(C(=O)O)C1` (configuration not stated), the values for the IC50 (in “cells”; in test [2]) were 67.6 µM and 10.7 µM, respectively.
For the compound `Cc1ccsc1C(=CCCN1CCC[C@@H](C(=O)O)C1)c1sccc1C`, the Activity in the test on HEK293 is 73.4%.
As to `O=C(O)C1CCCN(CCO/C=C\c2ccccc2Cc2ccccc2)C1` (configuration not stated), the values for the Activity (in test [1]; in the test with HEK293; in test [3]) were 56%, 66% and 68.6%, respectively. The 50% inhibitory concentration (IC50) in test [2] was 0.398 µM.
The corresponding values for `O=C(c1ccccc1F)c1ccc(F)cc1/C=C\OCCN1CCCC(C(=O)O)C1` (configuration not stated) are 83.2%, 86.3%, 74.5% and 3.02 µM.
On to `O=C(c1cccc(F)c1)c1cc(F)ccc1/C=C/OCCN1CCCC(C(=O)O)C1` (configuration not stated), for which the Activity in test [1] is 51.5%; in the test with HEK293, 67.6%; in test [4], 67.5%; in test [3] it was 62.9%.
For `O=C(O)C1CCCN(CCO/C=C/c2ccc(F)cc2Cc2ccccc2F)C1` (configuration not stated), the figures for the IC50 (in “cells”; in test [2]) were 58.9 µM and 2.69 µM, respectively. In addition, the Activity is 80.1% in test [1] and 57.5% in test [3].
Turning to `O=C(O)C1CCCN(CCO/C=C/c2ccccc2Cc2ccccc2)C1` (configuration not stated), the IC50 in the test “cells” is 31.6 µM; in test [2], 4.17 µM. Moreover, in test [3], the Activity came out at 60.2%.
In the case of `O=C(c1ccc(F)cc1)c1ccc(F)cc1/C=C\OCCN1CCCC(C(=O)O)C1` (configuration not stated), the Activity in test [1] was 79.5%; with HEK293, 82.2%; in test [3] it was 70.2%. In test [2], it took 7.59 µM to reach half-maximal inhibition (IC50).
Consider `O=C(c1ccccc1F)c1ccc(F)cc1/C=C/OCCN1CCCC(C(=O)O)C1` (configuration not stated), for which the figures for the Activity (in test [1]; with HEK293; in test [3]) were 57.6%, 52.1% and 68.6%, respectively. In addition, half-maximal inhibition in test [2] (IC50) required 8.13 µM.
